The sample as a whole holds a higher share of hits than the screen did.
PTEN del growth – suppresses growth of cells with PTEN deletion; viability, % at 10 µM; HCT116 PTEN-null viability, CellTiter-Glo, 60 h; hits give low values; hit rate 1.2% among 140,000; AID 827;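 active means viability at or below a set limit, 4 SD under the median of all tested compounds, cut at about 3.7% in these data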;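 further: PTEN knockout HCT116 line with beta catenin targeted HCT116 as companion control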
bCat KO growth – beta-catenin-lacking colon tumor cell growth suppression | HCT116 beta-catenin knockout viability, CellTiter-Glo, 60 h; hits give low values | viability, % at 10 µM | hit rate 1.5% among 140,000;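 active means viability at or under a set limit, the compound median less 4 SD, cut at about 6% in these data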;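 further: 0% = Hyamine 1622 control at 20 µM and 100% = untreated cell control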
HUVEC prolif 384 – inhibitors of human endothelial cell proliferation. viability, % at 10 µM (by protocol). AID 648. HUVEC proliferation, CellTiter-Glo luminescence, 72 h; hits give low values. hit rate 1.1% among 86,000;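 active means viability at or below 30%; inactive means viability above 30%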;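 further: 100% = median luminescence of DMSO-only cell control wells on each plate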
Lung fibro prol – blocks proliferation of human lung fibroblasts | LL 47 human lung fibroblast viability, ATP luminescence; hits give low values | viability, % at 10 µM | hit rate 1.1% among 85,000 | AID 719;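 active means viability at or below 50% in the single dose screen; inactive means viability above 50%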;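 further: compound exposure lasted 72 h before the ATP readout; 100% = median luminescence of untreated cell-only wells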
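Material: human lung fibroblast line LL 47, low passage; Evaluation: viability percentage against median untreated-cell control; Buffer or medium: 15% FBS in IMEM; Incubation: 72 h compound exposure at 37 °C after overnight plating; Dosing: 0.1% DMSO in all compound wells; Measured by: CellTiter-Glo luminescence.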
H69AR growth 86K – blocks growth of human H69AR lung tumor cells. H69AR lung tumor viability, ATP luminescence, 72 h; hits give low values. viability, % at 10 µM. hit rate 6% among 85,000. AID 598;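 active means viability at or below 40%; inactive means viability above 40%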;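 further: multidrug resistant small cell line overexpressing MRP-1 efflux transporter; 100% = mean luminescence of untreated control wells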
An asterisk follows results filed as active; / = no result given.

SMILES	PTEN del growth	bCat KO growth	HUVEC prolif 384	Lung fibro prol	H69AR growth 86K
CCOC(=O)c1c(NC(=O)CN2C(=O)NC(C)(c3ccc(OC(F)F)cc3)C2=O)sc(C)c1C (stereo unspecified)	70	78	/	/	/
Cc1ccc(C(=O)N2CCN3C(=O)c4ccccc4C23c2ccc(Cl)cc2)cc1 (stereo unspecified)	8	13	66	61	33*
CCOC(=O)c1ccc(NC(=O)COC(=O)c2cccc(Oc3ccccc3)c2)cc1	95	92	/	/	/
O=C(NCc1ccc(Cl)cc1)c1ccc2nc[nH]c2c1	99	95	/	/	/
CCOC(=O)Cc1c(C)nc2c(C#N)c[nH]n2c1=O	102	116	98	96	98
CCn1c(=O)c(C(=O)Nc2cnccn2)c(O)c2ccccc21	/	/	112	94	92
CCCOc1ccccc1NC(=O)/C=C/C(N)=O	106	101	86	60	2.1*
CN(C)CCNC(=O)/C(=C/c1ccc(-c2ccc(Cl)cc2Cl)o1)NC(=O)c1ccccc1	1.5*	1.9*	/	/	/
Cc1nc(-c2c(C(F)(F)F)noc2-c2ccc(O)cc2O)cs1	84	75	110	99	88
CCC1Oc2ccc(C)cc2N(CC(=O)N(Cc2ccncc2)Cc2ccco2)C1=O (stereo unspecified)	75	72	96	121	34*
CCOC(=O)c1nnc(-c2ccc(C)cc2)nc1Sc1ccccc1Cl	27	38	69	84	25*
COc1ccc(/C=C(\C#N)C(=O)OCC(=O)Nc2c(C)cccc2C(C)C)cc1	96	93	/	/	/
COc1ccc(S(=O)(=O)N2CCOC2CNC(=O)C(=O)NCCc2c[nH]c3ccccc23)cc1C (stereo unspecified)	51	61	/	/	/
CCOc1cc(/C=N/NC(=S)Nc2ccccc2C(F)(F)F)ccc1OCC(=O)N1CCOCC1	94	95	/	/	/
Cc1ncc(CCl)c2c1OC(C)(C)OC2	96	100	79	97	2.8*
COc1cc(/C=C(/C#N)c2nc3ccccc3[nH]2)ccc1OCC(=O)Nc1ccccc1C(C)C	0.7*	1.2*	/	/	/
O=Cc1c(Sc2ccccn2)nc2ccccn2c1=O	81	78	85	102	22*
O=C(c1ccc(F)cc1)N1CCN=C1c1ccccc1	92	97	/	/	/
Cc1c(C(=O)NC2CCCc3ccccc32)oc2ccc(S(=O)(=O)N3CCCC3)cc12 (stereo unspecified)	56	64	51	65	35*
O=c1c(C(c2ccccc2)c2c(O)sc3ccccc3c2=O)c(O)sc2ccccc12	79	85	67	89	36*
Cc1ccc(-c2nnc3ccc(SCC(=O)N4CCCc5ccccc54)nn23)cc1	62	68	/	/	/
O=C(Nc1ccn(Cc2ccccc2F)n1)c1ccc(COc2ccccc2Cl)cc1	17	5.9*	/	/	/
COCCOC(=O)c1c(C)oc2ccc(O)c(CN3CCC(C)CC3)c12	73	79	92	95	87
Cc1ccccc1-n1c(SCC(=O)Nc2ccccc2)nc2nc3c(cc2c1=O)CCCC3	68	75	/	/	/
C=CCc1c(C)c(C#N)c2nc3ccccc3n2c1NCCN(C)C	91	84	99	96	33*
SMILES	PTEN del growth	bCat KO growth	HUVEC prolif 384	Lung fibro prol	H69AR growth 86K
CC1CCc2sc(C(=O)Nc3nnc(SCc4ccc(F)cc4)s3)cc2C1 (stereo unspecified)	94	92	82	105	77
Nc1c(C(=O)NCCN2CCOCC2)c2nc3ccccc3nc2n1CCc1ccccc1F	3.8*	3.6*	43	92	26*
COc1ccc(C(=O)Nc2ccc3oc(Cc4ccc(Cl)cc4)nc3c2)cc1OC	67	64	79	94	70
COc1cc2c(cc1OC)C(c1ccccc1)N(C(=O)CCl)CC2 (stereo unspecified)	2.0*	1.9*	/	/	/
Cc1cc2nc(SCC(=O)Nc3nonc3C)c3c(c2cc1C)CCCC3	103	98	60	74	44
COc1cc2c(cc1OC)C1(Nc3c-2c(Cc2ccccc2)nn3-c2ccccc2)C(=O)Nc2ccccc21 (stereo unspecified)	87	96	53	85	26*
Cc1ccc(OCCOc2ccc(Br)cc2)c([N+](=O)[O-])n1	83	93	/	/	/
CN(C)c1ccc(N/C=C/C(=O)c2ccc(F)cc2)cc1	44	39	48	99	35*
CN1CCN(Cc2cc(=O)oc3cc4c(cc23)CCC4)CC1	92	79	93	100	85
c1ccc2c(CCNc3ncnc4nc[nH]c34)c[nH]c2c1	38	47	65	84	20*
CC1(C)NC(=O)N(CCOCCOc2ccc3ccccc3c2Br)C1=O	77	78	78	90	33*
CCOc1cc(/C=C(\C#N)C(=O)NCC2CCCO2)ccc1O (stereo unspecified)	101	88	/	/	/
O=C(Cn1nc(C(F)(F)F)cc1C1CC1)NCc1ccccc1F	101	97	/	/	/
C=CCNC(=O)/C(C#N)=C/c1ccc(OS(=O)(=O)c2ccc(C)cc2)c(OC)c1	14	27	/	/	/
Cc1ccc(C)c(S(=O)(=O)NCc2ccc(C(=O)N3CCC(Cc4ccccc4)CC3)cc2)c1	63	82	60	99	36*
COc1ccc(OC)c(/C=N/N(C)c2ccccc2)c1	87	92	94	84	90
CCOC(=O)N1CCC(NC(=O)c2ccc3c(c2)N(Cc2ccc(C)cc2)CCS3)CC1	78	70	68	75	38*
CCOC(=O)c1oc2ccc(S(=O)(=O)n3nc(-c4ccccc4)cc3N)cc2c1C	42	50	100	92	86
CCOC(=O)C1=C(N)Oc2c(c(=O)[nH]c3ccccc23)C1c1ccccc1 (stereo unspecified)	15	33	59	98	13*
CC12CN3CC(C)(CN(C1)C31C(=O)N(Cc3ccccc3)c3ccccc31)C2=O (stereo unspecified)	/	/	88	92	86
Cc1cccc(-c2nc(CSCC(=O)N3CCN(Cc4ccc5c(c4)OCO5)CC3)c(C)o2)c1	18	12	88	95	33*
C=CCn1c(SCC(=O)Nc2ccc(C(=O)OCC)cc2)nnc1-c1sc(N)nc1C	88	79	99	101	39*
Nn1c(SCC(=O)NC2CCCCC2)nnc1-c1ccc(Cl)cc1	89	92	116	103	100
NC(=NCCc1ccccc1)NS(=O)(=O)c1ccc2ccccc2c1	83	86	/	/	/
O=C(N/N=C/c1ccccc1OCC(=O)N1CCCC1)C(=O)Nc1ccccc1F	65	63	/	/	/
SMILES	PTEN del growth	bCat KO growth	HUVEC prolif 384	Lung fibro prol	H69AR growth 86K
CC1CCCCC1NC(=S)Nc1ccc(SC(F)F)cc1 (stereo unspecified)	11	40	42	44*	32*
CC(C)CNC(=O)c1c(N)n(/N=C/c2cccnc2)c2nc3ccccc3nc12	/	/	67	100	46
CCN(CC)c1ccc(/C=C2/SC(=O)N(C(C)C)C2=O)o1	5	5.6*	/	/	/
CN1CCc2c(sc3c2C(=O)NC(c2ccc(-c4cccc(Cl)c4)o2)N3)C1 (stereo unspecified)	/	/	48	94	3.3*
C=CCn1c(SCC(=O)N2CC(=O)Nc3ccccc32)nc2scc(-c3ccccc3)c2c1=O	52	55	74	99	26*
CC(=O)CCN1CCOCC1	/	103	96	90	29*
COc1ccc(-c2nc(C#N)c(NCCCn3ccnc3)o2)cc1OC	81	81	106	109	91

High-throughput results from PubChem BioAssay.
